Assay [1] addresses Protein-S-isoprenylcysteine O-methyltransferase (Rattus norvegicus) (UniProt Q9WVM4). Put plainly: In vitro inhibition of Prenylated protein methyltransferase of rat brain cerebellar synaptosomes was assessed from the amount of [3H]-methyl esters formed in 15 min. In kind it is subcellular. The method in brief: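 Compounds at 150 μM final were tested as methyl acceptors. Enzyme source was rat brain cerebellar synaptosomes (100 μg protein) with 25 μM [methyl-3H]AdoMet ([…]) as methyl donor. Read-out was [3H]methyl esters formed in 15 min, in quadruplicate, ±SEM. Detection limit about 3 pmol.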

Assay [2] has as its target Protein-S-isoprenylcysteine O-methyltransferase (Rattus norvegicus, UniProt Q9WVM4). Put plainly: Ability to inhibit prenylated protein methyltransferase (PPMTase) in cell free systems. The method in brief: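 PPMTase source: rat cerebellum synaptosomal membranes (100 μg protein). Substrate 50 μM AFC with 25 μM [methyl-3H]AdoMet, 37 °C for 15 min, with and without a range of inhibitor concentrations, run in duplicate. Activity with drug is expressed as percent of activity without drug, and Ki is derived from the inhibition curves.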

In assay [3] the test system is EJ. The experiment in a line: Effective concentration required for 50% inhibition of growth of human Ha-ras-transformed rat 1 (EJ)cells; not active at 200 uM. In kind it is functional, cell-based. A digest of the protocol:
(§1)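 Ha-ras-transformed Rat1 (EJ) cells grown in DMEM/10% FCS with compound in 0.1% DMSO (vehicle controls 0.1% DMSO), 7-day cultures. Cell number by direct counting gives dose–response curves, and EC50 is the concentration giving 50% growth inhibition. Means of three to five determinations ±SD.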

Assay [4] has as its system EJ. Put plainly: The highest nontoxic concentration for human Ha-ras-transformed rat 1 (EJ) cells was determined by MTT staining method. In kind it is functional. The method in brief: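 EJ (Ha-ras-transformed Rat1) cultures treated with compound were stained with MTT to detect live cells, with trypan blue also used to detect dead cells. The value reported is the highest concentration without toxicity.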

Assay [5] has as its system EJ. Put plainly: Effective concentration required for 50% inhibition of growth of human Ha-ras-transformed rat 1 (EJ)cells. Format: functional, cell-based. A digest of the protocol: as §1

Sequence of Protein-S-isoprenylcysteine O-methyltransferase (Rattus norvegicus) (Q9WVM4 whole entry): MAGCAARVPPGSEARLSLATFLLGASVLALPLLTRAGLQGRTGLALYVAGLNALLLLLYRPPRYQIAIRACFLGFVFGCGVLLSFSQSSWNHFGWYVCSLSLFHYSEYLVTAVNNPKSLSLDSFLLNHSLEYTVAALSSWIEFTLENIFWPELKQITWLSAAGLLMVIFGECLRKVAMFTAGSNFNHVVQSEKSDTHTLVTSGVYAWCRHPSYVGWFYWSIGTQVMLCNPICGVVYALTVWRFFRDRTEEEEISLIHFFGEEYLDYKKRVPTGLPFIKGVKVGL
Sequence of Protein-S-isoprenylcysteine O-methyltransferase (Q9WVM4 whole entry): as above

Molecule `CC(C)=CCC/C(C)=C/CC/C(C)=C/CSc1ccc(N)cc1C(=O)O` yielded an Amount formed in assay [1] of 0.89 pmol. In assay [2], the Ki is 72.8 µM. The EC50 entry in the assay with EJ [3] is given as “Not Active”. In addition, in the assay with EJ [4], the Cytotoxic endpoint amounted to 25 µM.
In assay [1], `CC(C)=CCC/C(C)=C/CC/C(C)=C/CNc1ccc(Cl)c(C(=O)O)c1` gave an Amount formed of 0.37 pmol. In assay [2], this molecule displayed an inhibition constant Ki of 8 µM. This molecule had a Cytotoxic endpoint in the assay on EJ [4] of 200 µM. In the assay on EJ [5], the concentration for a half-maximal effect (EC50) came to 30.8 µM.
As for `CC(=O)N(C/C=C(\C)CC/C=C(\C)CCC=C(C)C)C(CS)C(=O)O` (stereo not drawn), the Amount formed in assay [1] turned out to be 52.5 pmol.
For `CCC(=O)SC/C=C(\C)CC/C=C(\C)CCC=C(C)C`, the Amount formed in assay [1] was determined as 26.3 pmol.
Consider `CC(C)=CCC/C(C)=C/CC/C(C)=C/CSc1ncccc1C(=O)O`, for which the Amount formed in assay [1] was found to be 0.73 pmol. In assay [2], this molecule registered a Ki of 14.9 µM. In the assay on EJ [4], this molecule came in with a Cytotoxic endpoint of 200 µM. Moreover, in the assay with EJ [5], the EC50 is 126 µM.
In the same order, the values of `CC(C)=CCC/C(C)=C/CC/C(C)=C/CSc1ccccc1C(=O)O` [SALIRASIB] are 0.76 pmol, 2.8 µM, 200 µM and 7.5 µM.

The values above are taken from ChEMBL document CHEMBL1128294, “Farnesyl derivatives of rigid carboxylic acids-inhibitors of ras-dependent cell growth” (J Med Chem, 1995).
